Assay results from different studies.
Lines come from different studies, so protocols differ.
CASP3: Caspase-3 (CASP3, Homo sapiens, UniProt P42574)
SMO D473H: Protein smoothened (SMO, Homo sapiens, UniProt Q99835, D473H)
MAPK15: Mitogen-activated protein kinase 15 (MAPK15, Homo sapiens, UniProt Q8TD08)

CC1=C2[C@H]3OC(=O)[C@@H](C)[C@@H]3CC[C@@]2(C)C=CC1=O gave an inhibition of 28% (Ubiquitin carboxyl-terminal hydrolase 51 (USP51, Homo sapiens, UniProt Q70EK9); enzyme activity, inhibitor; 5 µM).
The inhibition of CC(=O)N[C@@H](CC(=O)O)C(=O)N[C@@H](CC(N)=O)C(=O)N[C@@H](CC(C)C)C(=O)N[C@H](C=O)CC(=O)O is reported as 10% (CASP3; enzyme activity, inhibitor; 1 nM).
The Emax of COc1cc(C(=O)NC(N)=Nc2ccc(C)c(NC(=O)c3ccc(-c4ccccc4)cc3)c2)cc(OC)c1OC is reported as -115% (SMO D473H; GTPγS binding, agonist, radiometric; cell membranes).
For C#Cc1n[nH]c2c(-c3cn(C(C)c4ccccn4)c(=O)[nH]c3=O)cc(F)cc12 (stereo not drawn), the inhibition was -6% (Fibroblast growth factor receptor 2 (FGFR2, Homo sapiens, UniProt P21802); enzyme activity, inhibitor; 1 µM).
With CCN(CC)CCCC[C@H](NC(=O)[C@H](CC(C)C)NC(=O)[C@H](C)NC(=O)[C@H](Cc1ccccc1)NC(=O)c1ccc(C(C)(C)C)cc1)C(=O)N[C@@H](CO)C(=O)OC the ΔTm was 0 °C (Bromodomain and PHD finger-containing protein 3 (BRPF3, Homo sapiens, UniProt Q9ULD4); thermal stability, DSF; 25 µM).
Nc1ncc(-c2nc(N3CCOCC3)nc(N3CCOCC3)n2)c(C(F)F)n1 has a remaining binding of 100% (MAPK15; binding, competition with immobilised ligand; 10 µM).
With Cc1cnc(-c2cc(N3CCN(C(=O)CCS(C)(=O)=O)CC3)ncc2Cl)c(C)c1 the Emax was -76.3% (SMO D473H; GTPγS binding, agonist, radiometric; cell membranes).
COc1ncccc1-c1cnn2ccc(N3CCN(C(=O)OC(C)C)CC3)nc12 has a remaining binding of 78% (MAPK15; binding, competition with immobilised ligand; 1 µM).
For Cc1nn(C)cc1-c1nc2c(N3CCN(Cc4ccc(Cl)cc4)CC3)c(Cl)cnc2[nH]1, the remaining binding was 8.2% (MAPK15; binding, competition with immobilised ligand; 1 µM).
The inhibition of O=C(Nc1cccnn1)N1CCN([C@@H]2CCOc3cc(C(F)(F)F)ccc32)CC1 is reported as 18% (Peroxisome proliferator-activated receptor gamma (PPARG, Homo sapiens, UniProt P37231); cell-free assay; 20 µM).
Cc1ncc(C)n2nc(/C=C/c3nc(N4CCCC4)cc(N4CCOCC4)n3)nc12 gave an inhibition of 0% (CASP3; enzyme activity, inhibitor; 10 µM).
CC1=C2C[C@H]3[C@@H](CC=C4C[C@@H](O)CC[C@@]43C)[C@@H]2CC[C@]12O[C@@H]1C[C@H](C)CN[C@H]1[C@H]2C gave an Emax of -99.2% (Protein smoothened (SMO, Homo sapiens, UniProt Q99835); GTPγS binding, agonist, radiometric; cell membranes).
